Consider 1 compound from ChEMBL document CHEMBL5674890, “Selective inhibition of CBP/p300 HAT by A-485 results in suppression of lipogenesis and hepatic gluconeogenesis” (Cell Death Dis, 2020).

The source made the active and inactive calls. The rule behind the calls is not given here.

Assay [1] deals with Mus musculus. As to the kind of experiment: Inhibition of lipogenesis in C57BL/6 mouse supplemented with high-fat diet assessed as decrease in PPARgamma protein expression at 20 mg/kg/day, ip administered for 1 week measured measured by western blot analysis. Format: functional, organism-based. Particulars: time 1.0 weeks. The procedure, abridged:
(§1)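 Male C57BL/6 mice were fed high-fat diet for 14 weeks from 5 weeks of age, then injected ip with 20 mg·kg−1·day−1 for 7 days or given vehicle. Epididymal and inguinal WAT were weighed, examined by H&E, and analysed. Transcripts were measured by Trizol/SYBR Green RT-qPCR; proteins by western blot. n = 5–9; mean ± SEM.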

In assay [2] the test system is Mus musculus. Put plainly: Inhibition of lipogenesis in C57BL/6 mouse supplemented with high-fat diet assessed as decrease in FABP4 mRNA expression at 20 mg/kg/day, ip administered for 1 week measured measured by RT-qPCR assay. The settings on record: time 1.0 weeks. It counts as functional, organism-based. The procedure, abridged:
as §1

Assay [3] has as its system Mus musculus. As to the kind of experiment: Anti-obesity activity in 6 hrs fasted C57BL/6 mouse supplemented with normal chow diet assessed as effect on insulin sensitivity at 20 mg/kg/day, ip administered for 1 week measured by insulin tolerance test. Particulars: time 1.0 weeks. Format: functional, organism-based. The procedure, abridged:
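Insulin tolerance test in normal-chow male C57BL/6 mice (8 weeks), after 7 days of ip dosing at 20 mg·kg−1·day−1. 6 h fast, then insulin 0.75 UI/kg body weight ip; blood glucose followed. Mean ± SEM, n = 5–9.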

The subject of assay [4] is Mus musculus. Put plainly: Inhibition of lipogenesis in C57BL/6 mouse supplemented with high-fat diet assessed as decrease in SREBP-1c mRNA expression at 20 mg/kg/day, ip administered for 1 week measured by RT-qPCR assay. The settings on record: time 1.0 weeks. It counts as functional, organism-based. The procedure, abridged:
as §1

The test system of assay [5] is Mus musculus. As to the kind of experiment: Inhibition of lipogenesis in C57BL/6 mouse supplemented with normal chow diet assessed as decrease in FABP4 mRNA expression at 20 mg/kg/day, ip administered for 1 week measured measured by RT-qPCR assay. Format: functional, organism-based. Particulars: time 1.0 weeks. Put shortly: (§2)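 Eight-week-old male C57BL/6 mice on normal chow were given 20 mg·kg−1·day−1 ip daily for 7 days or vehicle. Epididymal WAT was collected. Lipogenic, adipogenic and fatty-acid-oxidation transcripts were quantified by Trizol extraction and SYBR Green RT-qPCR. FAS, ACC, PPARγ and C/EBPα protein were assessed by western blot. n = 5–9; mean ± SEM.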

Assay [6] deals with Mus musculus. As to the kind of experiment: Inhibition of lipogenesis in C57BL/6 mouse supplemented with normal chow diet assessed as effect on ACADVL mRNA expression at 20 mg/kg/day, ip administered for 1 week measured by RT-qPCR assay. Format: functional, organism-based. Particulars: time 1.0 weeks. The procedure, abridged:
as §2

The species entered for assay [7] is Mus musculus. Put plainly: Inhibition of glucogenesis in mouse assessed as decrease in occupancy of G6Pc promoter with FOXO1 in liver measured by ChIP-qPCR analysis. It counts as functional, organism-based. Put shortly:
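Livers from mice dosed ip at 20 mg·kg−1·day−1 for 7 days. Tissue crosslinked in 1% formaldehyde, lysed, sonicated to 200–1000 bp chromatin, immunoprecipitated with anti-FOXO1 or IgG. G6Pc promoter quantified by qPCR.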

The test system of assay [8] is Hepatocyte. As to the kind of experiment: Inhibition of lipogenesis in mouse primary hepatocytes assessed as decrease in HMGCS1 mRNA expression at 3 uM in presence of 100 nM insulin and 5 to 25 mM glucose measured after 18 hrs by RT-qPCR assay. Format: functional, cell-based. Put shortly: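 Primary hepatocytes isolated from C57BL/6 mice by two-step perfusion. Cells incubated 18 h with 3 μM inhibitor, with 0 or 100 nM insulin and 5 or 25 mM glucose. Transcripts quantified by SYBR Green RT-qPCR after Trizol RNA extraction; proteins by western blot of lysates. Mean ± SEM.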

The test system of the next assay is Adipocyte. As to the kind of experiment: Inhibition of lipogenesis in mouse adipocytes isolated stromal vascular cells assessed as decrease in SCD1 mRNA expression measured after 24 hrs by RT-qPCR assay. It counts as functional, cell-based. The procedure, abridged:
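Stromal vascular cells from inguinal WAT of C57BL/6 mice, grown in DMEM/F12 + 10% FBS at 37 °C, 10% CO2. At confluence, induced 48 h with 5 μg/ml insulin, 1 μM dexamethasone, 0.5 mM isobutylmethylxanthine, then 6 days in 5 μg/ml insulin; fully differentiated day 8. Mature adipocytes exposed to inhibitor 24 h. Total RNA by Trizol, SYBR Green RT-qPCR; protein by western blot.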

The subject of assay [9] is Mus musculus. As to the kind of experiment: Inhibition of hepatic lipogenesis in C57BL/6 mouse supplemented with normal chow diet assessed as decrease in total cholesterol level at 20 mg/kg/day, ip administered for 1 week. It counts as functional, organism-based. Particulars: time 1.0 weeks. Put shortly: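 Male C57BL/6 mice received ip A-485 at 20 mg·kg−1·day−1 for 7 days, versus vehicle. NCD mice were 8 weeks old. HFD mice had been on high-fat diet for 14 weeks from 5 weeks of age. Liver triglyceride and total cholesterol content was determined. n = 5–9; mean ± SEM.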

Assay [10] is filed under the species Mus musculus. As to the kind of experiment: Inhibition of glucogenesis in mouse assessed as decrease in hepatic C/EBPalpha protein expression measured by western blot analysis. It counts as functional, organism-based. The procedure, abridged: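 Livers from vehicle- or treated mice (ip 20 mg·kg−1·day−1 for 7 days) homogenized in lysis buffer; FOXO1 and C/EBPα analysed by western blot.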

Assay [11] concerns Hepatocyte. Put plainly: Inhibition of glucogenesis in mouse primary hepatocytes stimulated with 100 uM 8-Br-cAMP assessed as decrease in C/EBPalpha mRNA expression at 3 uM measured after 8 hrs by RT-qPCR assay. It counts as functional, cell-based. The procedure, abridged: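 Primary mouse hepatocytes treated with 3 μM compound and 100 μM 8-Br-cAMP for 8 h. Trizol RNA, SYBR Green RT-qPCR of the named transcript. Mean ± SEM, three independent experiments.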

The test system of assay [12] is Hepatocyte. As to the kind of experiment: Inhibition of glucogenesis in mouse primary hepatocytes stimulated with 100 uM 8-Br-cAMP assessed as effect on pTORC2 protein expression at 3 uM measured after 1 hr by western blot analysis. It counts as functional, cell-based. Put shortly: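 Primary hepatocytes from C57BL/6 mice, isolated by two-step perfusion, were co-treated with 3 μM A-485 and 100 μM 8-Br-cAMP for 1 h. Phospho-CREB, phospho-AMPK and phospho-TORC2 were detected by western blot of cell lysates. Three independent experiments; mean ± SEM.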

For assay [13], the system named is Mus musculus. As to the kind of experiment: Inhibition of lipogenesis in C57BL/6 mouse supplemented with high-fat diet assessed as decrease in C/EBPalpha protein expression at 20 mg/kg/day, ip administered for 1 week measured measured by western blot analysis. It counts as functional, organism-based. Particulars: time 1.0 weeks. Put shortly:
as §1

Assay [14] relates to Mus musculus. Put plainly: Inhibition of hepatic lipogenesis in C57BL/6 mouse supplemented with normal chow diet assessed as effect on CPT1alpha mRNA expression at 20 mg/kg/day, ip administered for 1 week measured by RT-qPCR assay. Format: functional, organism-based. Particulars: time 1.0 weeks. The procedure, abridged:
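Normal-chow male C57BL/6 mice, 8 weeks old, were injected ip at 20 mg·kg−1·day−1 daily for 7 days or given vehicle. Liver RNA was extracted with Trizol, and fatty-acid-oxidation gene transcripts were quantified by SYBR Green RT-qPCR. n = 5–9; mean ± SEM.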

Assay [15] relates to Mus musculus. As to the kind of experiment: Inhibition of lipogenesis in C57BL/6 mouse supplemented with normal chow diet assessed as decrease in DGAT2 mRNA expression at 20 mg/kg/day, ip administered for 1 week measured by RT-qPCR assay. Format: functional, organism-based. Particulars: time 1.0 weeks. Put shortly:
as §2

Assay [16] deals with Mus musculus. As to the kind of experiment: Anti-obesity activity in C57BL/6 mouse supplemented with normal chow diet assessed as decrease in hepatic G6Pc mRNA expression at 20 mg/kg/day, ip administered for 1 week measured a by RT-qPCR assay. It counts as functional, organism-based. The settings on record: time 1.0 weeks. The procedure, abridged: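 Liver G6Pc mRNA in 8-week-old normal-chow male C57BL/6 mice after 7 days ip at 20 mg·kg−1·day−1. Trizol RNA extraction, SYBR Green RT-qPCR. Mean ± SEM, n = 5–9.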

`CNC(=O)Nc1ccc2c(c1)CCS21OC(=O)N(CC(=O)N(Cc2ccc(F)cc2)[C@@H](C)C(F)(F)F)C1=O` (some centres not stated): the inhibition result in the assay with Mus musculus [1], in the assay on Mus musculus [2], in the assay with Mus musculus [4], in the assay with Mus musculus [5], in the assay filed under Mus musculus [7] and in the assay with Hepatocyte [8] was “Active” in each case. The inhibition result in the assay on Adipocyte, with Mus musculus [9], in the assay listed under Mus musculus [10], in the assay with Hepatocyte [11], with Mus musculus [13] and in the assay on Mus musculus [15] was “Active” throughout. In addition, in the assay on Mus musculus [3], the result was inactive. Moreover, the inhibition entry in the assay on Mus musculus [6], in the assay on Hepatocyte [12] and in the assay on Mus musculus [14] was “inactive” in each case. In the assay with Mus musculus [16], the outcome was Active.
